Source: ChEMBL document CHEMBL1811814, “Synthesis and evaluation of indole, pyrazole, chromone and pyrimidine based conjugates for tumor growth inhibitory activities--development of highly efficacious cytotoxic agents” (Eur J Med Chem, 2010)

Legend:
Assay type in all cases: functional
Parameters in all cases: scale not given: the % may be the effect or the level left
CCRF-CEM = test: Growth inhibition of human CCRF-CEM cells assessed tumor cell growth at 10^-5 M
Procedure, shortened: (§1)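 NCI 60-human-tumor-cell-line panel screen. Each compound was tested at a single concentration of 10^-5 M, and percent growth of tumor cells was recorded for each cell line. Growth inhibition was expressed from these percent-growth values.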

HL-60(TB) = test: Growth inhibition of human HL-60(TB) cells assessed tumor cell growth at 10^-5 M
Procedure, shortened: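 HL-60(TB), part of the 60-line panel, tested at a single concentration of 10^-5 M. The read-out is percent tumor cell growth relative to untreated growth.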

K562 = test: Growth inhibition of human K562 cells assessed tumor cell growth at 10^-5 M; procedure, shortened: as §1
MOLT-4 = test: Growth inhibition of human MOLT4 cells assessed tumor cell growth at 10^-5 M; procedure, shortened: as §1
[1] = Growth inhibition of human […] cells assessed tumor cell growth at 10^-5 M; procedure, shortened: as §1
SR = test: Growth inhibition of human SR cells assessed tumor cell growth at 10^-5 M
Procedure, shortened: (§2)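 Single-dose screen at 10^-5 M across the 60 human tumor cell line panel, run to NCI standards. The value is the percent growth of each cell line in the presence of compound. Compounds active at this dose moved on to five-concentration testing (10^-4 to 10^-8 M).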

A549 = test: Growth inhibition of human A549 cells assessed tumor cell growth at 10^-5 M; procedure, shortened: as §1
EKVX = test: Growth inhibition of human EKVX cells assessed tumor cell growth at 10^-5 M; procedure, shortened: as §1
HOP-62 = test: Growth inhibition of human HOP62 cells assessed tumor cell growth at 10^-5 M; procedure, shortened: as §1
HOP-92 = test: Growth inhibition of human HOP92 cells assessed tumor cell growth at 10^-5 M; procedure, shortened: as §1
NCI-H226 = test: Growth inhibition of human NCI-H226 cells assessed tumor cell growth at 10^-5 M; procedure, shortened: as §1
NCI-H23 = test: Growth inhibition of human NCI-H23 cells assessed tumor cell growth at 10^-5 M; procedure, shortened: as §1
NCI-H322M = test: Growth inhibition of human NCI-H322M cells assessed tumor cell growth at 10^-5 M; procedure, shortened: as §1
NCI-H460 = test: Growth inhibition of human NCI-H460 cells assessed tumor cell growth at 10^-5 M; procedure, shortened: as §1
NCI-H522 = test: Growth inhibition of human NCI-H522 cells assessed tumor cell growth at 10^-5 M; procedure, shortened: as §1
COLO 205 = test: Growth inhibition of human COLO205 cells assessed tumor cell growth at 10^-5 M; procedure, shortened: as §1
HCC 2998 = test: Growth inhibition of human HCC2998 cells assessed tumor cell growth at 10^-5 M; procedure, shortened: as §1
HCT-116 = test: Growth inhibition of human HCT116 cells assessed tumor cell growth at 10^-5 M; procedure, shortened: as §1
HCT-15 = test: Growth inhibition of human HCT15 cells assessed tumor cell growth at 10^-5 M; procedure, shortened: as §1
HT-29 = test: Growth inhibition of human HT-29 cells assessed tumor cell growth at 10^-5 M; procedure, shortened: as §1
KM12 = test: Growth inhibition of human KM12 cells assessed tumor cell growth at 10^-5 M; procedure, shortened: as §1
SW-620 = test: Growth inhibition of human SW620 cells assessed tumor cell growth at 10^-5 M; procedure, shortened: as §2
SF-268 = test: Growth inhibition of human SF268 cells assessed tumor cell growth at 10^-5 M; procedure, shortened: as §1
SF-295 = test: Growth inhibition of human SF295 cells assessed tumor cell growth at 10^-5 M; procedure, shortened: as §1
SF-539 = test: Growth inhibition of human SF539 cells assessed tumor cell growth at 10^-5 M; procedure, shortened: as §1
SNB-19 = test: Growth inhibition of human SNB19 cells assessed tumor cell growth at 10^-5 M; procedure, shortened: as §2
SNB-75 = test: Growth inhibition of human SNB75 cells assessed tumor cell growth at 10^-5 M; procedure, shortened: as §2
U-251 = test: Growth inhibition of human U251 cells assessed tumor cell growth at 10^-5 M; procedure, shortened: as §2
LOX IMVI = test: Growth inhibition of human LOXIMVI cells assessed tumor cell growth at 10^-5 M; procedure, shortened: as §1
Malme-3M = test: Growth inhibition of human MALME-3M cells assessed tumor cell growth at 10^-5 M; procedure, shortened: as §1
M14 = test: Growth inhibition of human M14 cells assessed tumor cell growth at 10^-5 M; procedure, shortened: as §1
MDA-MB-435 = test: Growth inhibition of human MDA-MB-435 cells assessed tumor cell growth at 10^-5 M; procedure, shortened: as §1
SK-MEL-2 = test: Growth inhibition of human SK-MEL-2 cells assessed tumor cell growth at 10^-5 M; procedure, shortened: as §1
SK-MEL-28 = test: Growth inhibition of human SK-MEL-28 cells assessed tumor cell growth at 10^-5 M; procedure, shortened: as §1
SK-MEL-5 = test: Growth inhibition of human SK-MEL-5 cells assessed tumor cell growth at 10^-5 M; procedure, shortened: as §1
UACC-257 = test: Growth inhibition of human UACC257 cells assessed tumor cell growth at 10^-5 M; procedure, shortened: as §2
UACC-62 = test: Growth inhibition of human UACC62 cells assessed tumor cell growth at 10^-5 M; procedure, shortened: as §2
IGROV-1 = test: Growth inhibition of human IGROV1 cells assessed tumor cell growth at 10^-5 M; procedure, shortened: as §1
OVCAR-3 = test: Growth inhibition of human OVCAR3 cells assessed tumor cell growth at 10^-5 M; procedure, shortened: as §1
OVCAR-4 = test: Growth inhibition of human OVCAR4 cells assessed tumor cell growth at 10^-5 M; procedure, shortened: as §1
OVCAR-5 = test: Growth inhibition of human OVCAR5 cells assessed tumor cell growth at 10^-5 M; procedure, shortened: as §1
OVCAR-8 = test: Growth inhibition of human OVCAR8 cells assessed tumor cell growth at 10^-5 M; procedure, shortened: as §1
NCI/ADR-RES = test: Growth inhibition of human NCI/ADR-RES cells assessed tumor cell growth at 10^-5 M; procedure, shortened: as §1
SK-OV-3 = test: Growth inhibition of human SKOV3 cells assessed tumor cell growth at 10^-5 M; procedure, shortened: as §1
786-0 = test: Growth inhibition of human 786-0 cells assessed tumor cell growth at 10^-5 M; procedure, shortened: as §1
A498 = test: Growth inhibition of human A498 cells assessed tumor cell growth at 10^-5 M; procedure, shortened: as §1
ACHN = test: Growth inhibition of human ACHN cells assessed tumor cell growth at 10^-5 M; procedure, shortened: as §1
CAKI-1 = test: Growth inhibition of human Caki1 cells assessed tumor cell growth at 10^-5 M; procedure, shortened: as §1
RXF 393 = test: Growth inhibition of human RXF393 cells assessed tumor cell growth at 10^-5 M; procedure, shortened: as §1
SN12C = test: Growth inhibition of human SN12C cells assessed tumor cell growth at 10^-5 M; procedure, shortened: as §1
TK-10 = test: Growth inhibition of human TK10 cells assessed tumor cell growth at 10^-5 M; procedure, shortened: as §2
UO-31 = test: Growth inhibition of human UO31 cells assessed tumor cell growth at 10^-5 M; procedure, shortened: as §2
PC-3 = test: Growth inhibition of human PC3 cells assessed tumor cell growth at 10^-5 M; procedure, shortened: as §1
DU-145 = test: Growth inhibition of human DU145 cells assessed tumor cell growth at 10^-5 M; procedure, shortened: as §1
MCF7 = test: Growth inhibition of human MCF7 cells assessed tumor cell growth at 10^-5 M; procedure, shortened: as §1
MDA-MB-231 = test: Growth inhibition of human MDA-MB-231 cells assessed tumor cell growth at 10^-5 M; procedure, shortened: as §1
[2] = Growth inhibition of human Hs 578T cells assessed tumor cell growth at 10^-5 M; procedure, shortened: as §1
BT-549 = test: Growth inhibition of human BT549 cells assessed tumor cell growth at 10^-5 M; procedure, shortened: as §1
T47D = test: Growth inhibition of human T47D cells assessed tumor cell growth at 10^-5 M; procedure, shortened: as §2
MDA-MB-468 = test: Growth inhibition of human MDA-MB-468 cells assessed tumor cell growth at 10^-5 M; procedure, shortened: as §1

O=C1C(=Cc2cn(Cc3ccccc3)c3ccccc23)C(=O)N(Cc2ccccc2)C(=O)N1Cc1ccccc1
Activity (CCRF-CEM): 117.9% | Activity (HL-60(TB)): 96.4% | Activity (K562): 81.4% | Activity (MOLT-4): 95.2% | Activity [1]: 93.2% | Activity (SR): 87.2% | Activity (A549): 80% | Activity (EKVX): 97.5% | Activity (HOP-62): 85.4% | Activity (HOP-92): 90.9% | Activity (NCI-H226): -49.4% | Activity (NCI-H23): 87.7% | Activity (NCI-H322M): 105% | Activity (NCI-H460): 36% | Activity (NCI-H522): 87.6% | Activity (COLO 205): 26.4% | Activity (HCC 2998): 97.4% | Activity (HCT-116): 76.1% | Activity (HCT-15): 85.7% | Activity (HT-29): 110.8% | Activity (KM12): 100.7% | Activity (SW-620): 100.6% | Activity (SF-268): 87.5% | Activity (SF-295): 34.3% | Activity (SF-539): 83.5% | Activity (SNB-19): 87.1% | Activity (SNB-75): 44.9% | Activity (U-251): 75.6% | Activity (LOX IMVI): 87.1% | Activity (Malme-3M): 104.8% | Activity (M14): 103.5% | Activity (MDA-MB-435): 108.2% | Activity (SK-MEL-2): 83.9% | Activity (SK-MEL-28): 109.5% | Activity (SK-MEL-5): 104.1% | Activity (UACC-257): 52.9% | Activity (UACC-62): 53.1% | Activity (IGROV-1): 75.7% | Activity (OVCAR-3): 97.7% | Activity (OVCAR-4): 57.3% | Activity (OVCAR-5): -7.2% | Activity (OVCAR-8): 83.5% | Activity (NCI/ADR-RES): 105.7% | Activity (SK-OV-3): 47.7% | Activity (786-0): 93.2% | Activity (A498): -95.7% | Activity (ACHN): 86.2% | Activity (CAKI-1): 94.6% | Activity (RXF 393): 57.6% | Activity (SN12C): 101.3% | Activity (TK-10): 40.6% | Activity (UO-31): 73.3% | Activity (PC-3): 90.3% | Activity (DU-145): 110.4% | Activity (MCF7): 80.2% | Activity (MDA-MB-231): 89.3% | Activity [2]: 90.7% | Activity (BT-549): 118.1% | Activity (T47D): 51.6% | Activity (MDA-MB-468): -71.7%
